# From ChEMBL document CHEMBL1944580, “Synthesis of novel sulfonamide-1,2,4-triazoles, 1,3,4-thiadiazoles and 1,3,4-oxadiazoles, as potential antibacterial and antifungal agents. Biological evaluation and conformational analysis studies” (2012)
# Test system: Micrococcus flavus
# Assay: Antibacterial activity against Micrococcus flavus ATCC 10240 treated for 24 hrs followed by sub-cultivated for 72 hrs by micro dilution method
# Type: functional
# Details: not given
# Outline: (§1)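 2 µl from each well was serially subcultured into 100 µl fresh broth per well and incubated a further 72 h. MBC is the lowest concentration with no visible growth, taken as 99.5% killing of the original inoculum. Streptomycin and ampicillin were the positive controls.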
row,SMILES,MBC
1,CCCNc1nnc(Cc2cc(OC)c(OC)cc2S(=O)(=O)N(C)C)o1,260 µM

# Test system: Salmonella typhimurium
# Assay: Antibacterial activity against Salmonella Typhimurium ATCC 13311 treated for 24 hrs followed by sub-cultivated for 72 hrs by micro dilution method
# Type: functional, Salmonella enterica subsp. enterica serovar Typhimurium
# Details: Salmonella enterica
# Outline: as §1
row,SMILES,MBC
1,CCCNc1nnc(Cc2cc(OC)c(OC)cc2S(=O)(=O)N(C)C)o1,260 µM

# Test system: Fulvia fulva
# Assay: Antifungal activity against Fulvia fulva treated for 72 hrs followed by sub-cultivated for 5 days by serial dilution method
# Type: functional
# Details: not given
# Outline: (§2)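 MFC obtained after the 72 h, 28 °C malt-broth microdilution (spore inoculum about 1.0 × 10^5 per well, compounds from 1 mg/ml DMSO). 2 µl was serially subcultured into 100 µl broth per well and incubated a further 5 days at 28 °C. MFC is the lowest concentration with no visible growth, taken as 99.5% killing of the original inoculum.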
row,SMILES,MFC
1,CCCNc1nnc(Cc2cc(OC)c(OC)cc2S(=O)(=O)N(C)C)o1,260 µM

# Test system: Listeria monocytogenes
# Assay: Antibacterial activity against Listeria monocytogenes NCTC 7973 treated for 24 hrs followed by sub-cultivated for 72 hrs by micro dilution method
# Type: functional
# Details: not given
# Outline: as §1
row,SMILES,MBC
1,CCCNc1nnc(Cc2cc(OC)c(OC)cc2S(=O)(=O)N(C)C)o1,260 µM

# Test system: Salmonella typhimurium
# Assay: Antibacterial activity against Salmonella Typhimurium ATCC 13311 after 24 hrs by micro dilution method
# Type: functional, Salmonella enterica subsp. enterica serovar Typhimurium
# Details: Salmonella enterica, ATCC 13311, 24 h
# Outline: (§3)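 Microdilution MIC in 96-well plates. Bacterial suspensions adjusted in sterile saline to 1.0 × 10^5 CFU/ml, giving 1.0 × 10^4 cfu per well in LB broth. Compounds tested at up to 1 mg/ml. Plates incubated 24 h. MIC taken as the lowest concentration with no visible growth under a binocular microscope. OD at 655 nm was also read against a blank and the positive control. Streptomycin and ampicillin were the positive controls.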
row,SMILES,MIC
1,CCCNc1nnc(Cc2cc(OC)c(OC)cc2S(=O)(=O)N(C)C)o1,130 µM

# Test system: Bacillus cereus
# Assay: Antibacterial activity against Bacillus cereus clinical isolate treated for 24 hrs followed by sub-cultivated for 72 hrs by micro dilution method
# Type: functional
# Details: not given
# Outline: as §1
row,SMILES,MBC
1,CCCNc1nnc(Cc2cc(OC)c(OC)cc2S(=O)(=O)N(C)C)o1,260 µM

# Test system: Fulvia fulva
# Assay: Antifungal activity against Fulvia fulva after 72 hrs by serial dilution method
# Type: functional
# Details: not given
# Outline: (§4)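 Modified microdilution MIC. Spores were washed from malt agar cultures with sterile 0.85% saline containing 0.1% Tween 80 and adjusted to about 1.0 × 10^5 per 100 µl well in malt broth. Compounds were dissolved in DMSO (1 mg/ml). Plates incubated 72 h at 28 °C. MIC is the lowest concentration with no visible growth under a binocular microscope. Bifonazole and ketoconazole were the references.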
row,SMILES,MIC
1,CCCNc1nnc(Cc2cc(OC)c(OC)cc2S(=O)(=O)N(C)C)o1,130 µM

# Test system: Pseudomonas aeruginosa
# Assay: Antibacterial activity against Pseudomonas aeruginosa ATCC 27853 treated for 24 hrs followed by sub-cultivated for 72 hrs by micro dilution method
# Type: functional
# Details: not given
# Outline: as §1
row,SMILES,MBC
1,CCCNc1nnc(Cc2cc(OC)c(OC)cc2S(=O)(=O)N(C)C)o1,260 µM

# Test system: Pseudomonas aeruginosa
# Assay: Antibacterial activity against Pseudomonas aeruginosa ATCC 27853 after 24 hrs by micro dilution method
# Type: functional
# Details: ATCC 27853, 24 h
# Outline: as §3
row,SMILES,MIC
1,CCCNc1nnc(Cc2cc(OC)c(OC)cc2S(=O)(=O)N(C)C)o1,260 µM

# Test system: Escherichia coli
# Assay: Antibacterial activity against Escherichia coli ATCC 35210 after 24 hrs by micro dilution method
# Type: functional
# Details: ATCC 35210, 24 h
# Outline: as §3
row,SMILES,MIC
1,CCCNc1nnc(Cc2cc(OC)c(OC)cc2S(=O)(=O)N(C)C)o1,630 µM

# Test system: Aspergillus versicolor
# Assay: Antifungal activity against Aspergillus versicolor ATCC 11730 treated for 72 hrs followed by sub-cultivated for 5 days by serial dilution method
# Type: functional
# Details: not given
# Outline: as §2
row,SMILES,MFC
1,CCCNc1nnc(Cc2cc(OC)c(OC)cc2S(=O)(=O)N(C)C)o1,390 µM

# Test system: Trichoderma viride
# Assay: Antifungal activity against Trichoderma viride IAM 5061 treated for 72 hrs followed by sub-cultivated for 5 days by serial dilution method
# Type: functional
# Details: not given
# Outline: as §2
row,SMILES,MFC
1,CCCNc1nnc(Cc2cc(OC)c(OC)cc2S(=O)(=O)N(C)C)o1,130 µM

# Test system: Aspergillus niger
# Assay: Antifungal activity against Aspergillus niger ATCC 6275 treated for 72 hrs followed by sub-cultivated for 5 days by serial dilution method
# Type: functional
# Details: not given
# Outline: as §2
row,SMILES,MFC
1,CCCNc1nnc(Cc2cc(OC)c(OC)cc2S(=O)(=O)N(C)C)o1,390 µM

# Test system: Aspergillus niger
# Assay: Antifungal activity against Aspergillus niger ATCC 6275 after 72 hrs by serial dilution method
# Type: functional
# Details: ATCC 6275, 72 h
# Outline: as §4
row,SMILES,MIC
1,CCCNc1nnc(Cc2cc(OC)c(OC)cc2S(=O)(=O)N(C)C)o1,130 µM

# Test system: Enterobacter cloacae
# Assay: Antibacterial activity against Enterobacter cloacae human isolate after 24 hrs by micro dilution method
# Type: functional
# Details: not given
# Outline: as §3
row,SMILES,MIC
1,CCCNc1nnc(Cc2cc(OC)c(OC)cc2S(=O)(=O)N(C)C)o1,630 µM

# Test system: Staphylococcus aureus
# Assay: Antibacterial activity against Staphylococcus aureus ATCC 6538 treated for 24 hrs followed by sub-cultivated for 72 hrs by micro dilution method
# Type: functional
# Details: not given
# Outline: as §1
row,SMILES,MBC
1,CCCNc1nnc(Cc2cc(OC)c(OC)cc2S(=O)(=O)N(C)C)o1,260 µM

# Test system: Aspergillus flavus
# Assay: Antifungal activity against Aspergillus flavus ATCC 9643 treated for 72 hrs followed by sub-cultivated for 5 days by serial dilution method
# Type: functional
# Details: not given
# Outline: as §2
row,SMILES,MFC
1,CCCNc1nnc(Cc2cc(OC)c(OC)cc2S(=O)(=O)N(C)C)o1,390 µM

# Test system: Penicillium ochrochloron
# Assay: Antifungal activity against Penicillium ochrochloron ATCC 9112 after 72 hrs by serial dilution method
# Type: functional
# Details: ATCC 9112, 72 h
# Outline: as §4
row,SMILES,MIC
1,CCCNc1nnc(Cc2cc(OC)c(OC)cc2S(=O)(=O)N(C)C)o1,130 µM

# Test system: Aspergillus fumigatus
# Assay: Antifungal activity against Aspergillus fumigatus human isolate treated for 72 hrs followed by sub-cultivated for 5 days by serial dilution method
# Type: functional
# Details: not given
# Outline: as §2
row,SMILES,MFC
1,CCCNc1nnc(Cc2cc(OC)c(OC)cc2S(=O)(=O)N(C)C)o1,260 µM

# Test system: Aspergillus versicolor
# Assay: Antifungal activity against Aspergillus versicolor ATCC 11730 after 72 hrs by serial dilution method
# Type: functional
# Details: ATCC 11730, 72 h
# Outline: as §4
row,SMILES,MIC
1,CCCNc1nnc(Cc2cc(OC)c(OC)cc2S(=O)(=O)N(C)C)o1,260 µM

# Test system: Micrococcus flavus
# Assay: Antibacterial activity against Micrococcus flavus ATCC 10240 after 24 hrs by micro dilution method
# Type: functional
# Details: ATCC 10240, 24 h
# Outline: as §3
row,SMILES,MIC
1,CCCNc1nnc(Cc2cc(OC)c(OC)cc2S(=O)(=O)N(C)C)o1,130 µM

# Test system: Penicillium ochrochloron
# Assay: Antifungal activity against Penicillium ochrochloron ATCC 9112 treated for 72 hrs followed by sub-cultivated for 5 days by serial dilution method
# Type: functional
# Details: not given
# Outline: as §2
row,SMILES,MFC
1,CCCNc1nnc(Cc2cc(OC)c(OC)cc2S(=O)(=O)N(C)C)o1,260 µM

# Test system: Escherichia coli
# Assay: Antibacterial activity against Escherichia coli ATCC 35210 treated for 24 hrs followed by sub-cultivated for 72 hrs by micro dilution method
# Type: functional
# Details: not given
# Outline: as §1
row,SMILES,MBC
1,CCCNc1nnc(Cc2cc(OC)c(OC)cc2S(=O)(=O)N(C)C)o1,630 µM

# Test system: Bacillus cereus
# Assay: Antibacterial activity against Bacillus cereus clinical isolate after 24 hrs by micro dilution method
# Type: functional
# Details: not given
# Outline: as §3
row,SMILES,MIC
1,CCCNc1nnc(Cc2cc(OC)c(OC)cc2S(=O)(=O)N(C)C)o1,260 µM

# Test system: Talaromyces funiculosus
# Assay: Antifungal activity against Penicillium funiculosum ATCC 36839 after 72 hrs by serial dilution method
# Type: functional
# Details: ATCC 36839, 72 h
# Outline: as §4
row,SMILES,MIC
1,CCCNc1nnc(Cc2cc(OC)c(OC)cc2S(=O)(=O)N(C)C)o1,260 µM

# Test system: Trichoderma viride
# Assay: Antifungal activity against Trichoderma viride IAM 5061 after 72 hrs by serial dilution method
# Type: functional
# Details: IAM 5061, 72 h
# Outline: as §4
row,SMILES,MIC
1,CCCNc1nnc(Cc2cc(OC)c(OC)cc2S(=O)(=O)N(C)C)o1,70 µM

# Test system: Talaromyces funiculosus
# Assay: Antifungal activity against Penicillium funiculosum ATCC 36839 treated for 72 hrs followed by sub-cultivated for 5 days by serial dilution method
# Type: functional
# Details: not given
# Outline: as §2
row,SMILES,MFC
1,CCCNc1nnc(Cc2cc(OC)c(OC)cc2S(=O)(=O)N(C)C)o1,780 µM

# Test system: Enterobacter cloacae
# Assay: Antibacterial activity against Enterobacter cloacae human isolate treated for 24 hrs followed by sub-cultivated for 72 hrs by micro dilution method
# Type: functional
# Details: not given
# Outline: as §1
row,SMILES,MBC
1,CCCNc1nnc(Cc2cc(OC)c(OC)cc2S(=O)(=O)N(C)C)o1,750 µM

# Test system: Listeria monocytogenes
# Assay: Antibacterial activity against Listeria monocytogenes NCTC 7973 after 24 hrs by micro dilution method
# Type: functional
# Details: NCTC 7973, 24 h
# Outline: as §3
row,SMILES,MIC
1,CCCNc1nnc(Cc2cc(OC)c(OC)cc2S(=O)(=O)N(C)C)o1,130 µM

# Test system: Aspergillus fumigatus
# Assay: Antifungal activity against Aspergillus fumigatus human isolate after 72 hrs by serial dilution method
# Type: functional
# Details: not given
# Outline: as §4
row,SMILES,MIC
1,CCCNc1nnc(Cc2cc(OC)c(OC)cc2S(=O)(=O)N(C)C)o1,130 µM

# Test system: Aspergillus flavus
# Assay: Antifungal activity against Aspergillus flavus ATCC 9643 after 72 hrs by serial dilution method
# Type: functional
# Details: ATCC 9643, 72 h
# Outline: as §4
row,SMILES,MIC
1,CCCNc1nnc(Cc2cc(OC)c(OC)cc2S(=O)(=O)N(C)C)o1,130 µM

# Test system: Staphylococcus aureus
# Assay: Antibacterial activity against Staphylococcus aureus ATCC 6538 after 24 hrs by micro dilution method
# Type: functional
# Details: ATCC 6538, 24 h
# Outline: as §3
row,SMILES,MIC
1,CCCNc1nnc(Cc2cc(OC)c(OC)cc2S(=O)(=O)N(C)C)o1,260 µM
